From ChEMBL document CHEMBL3856186, “Partial Activation and Inhibition of TRPV1 Channels by Evodiamine and Rutaecarpine, Two Major Components of the Fruits of Evodia rutaecarpa” (J Nat Prod, 2016)
Calls of active or inactive are those of the source. No cut-off for these calls is given here.

How the values were obtained:
Assay type in all cases: cell-based
[1] = biological target: Transient receptor potential cation channel subfamily V member 1 (Rattus norvegicus) (UniProt O35433); assay: Partial antagonist activity at rat TRPV1 expressed in HEK293 cells assessed as effect on capsaicin-induced inward current at 0.6 uM by whole-cell patch clamp method (reference value: -151.2 +/- 33 pA/pF)
Sequence of Transient receptor potential cation channel subfamily V member 1 (Rattus norvegicus) (O35433 whole entry): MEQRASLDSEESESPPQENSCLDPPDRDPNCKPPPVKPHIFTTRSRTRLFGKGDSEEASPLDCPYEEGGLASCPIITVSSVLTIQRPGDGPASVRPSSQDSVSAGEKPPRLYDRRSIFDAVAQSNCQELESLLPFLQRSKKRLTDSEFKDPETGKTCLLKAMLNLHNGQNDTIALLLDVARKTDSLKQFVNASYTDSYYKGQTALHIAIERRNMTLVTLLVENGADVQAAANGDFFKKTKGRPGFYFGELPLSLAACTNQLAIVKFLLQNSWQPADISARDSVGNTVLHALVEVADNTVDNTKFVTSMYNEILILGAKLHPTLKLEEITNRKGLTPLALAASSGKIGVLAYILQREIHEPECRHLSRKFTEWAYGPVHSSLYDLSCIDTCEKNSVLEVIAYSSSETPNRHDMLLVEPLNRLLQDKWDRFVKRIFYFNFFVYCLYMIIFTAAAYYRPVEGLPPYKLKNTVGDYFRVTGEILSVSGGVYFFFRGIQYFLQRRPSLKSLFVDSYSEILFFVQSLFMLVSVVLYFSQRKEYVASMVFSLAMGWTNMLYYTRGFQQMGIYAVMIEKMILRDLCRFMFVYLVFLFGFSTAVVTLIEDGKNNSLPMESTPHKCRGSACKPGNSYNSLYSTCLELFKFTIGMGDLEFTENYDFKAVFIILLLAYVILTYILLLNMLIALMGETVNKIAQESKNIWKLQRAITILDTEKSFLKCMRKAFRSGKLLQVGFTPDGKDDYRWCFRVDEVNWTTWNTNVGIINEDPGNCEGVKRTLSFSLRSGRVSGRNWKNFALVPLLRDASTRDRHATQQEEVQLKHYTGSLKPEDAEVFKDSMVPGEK
How it was run: (§1)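 HEK293 cells transiently expressing rat TRPV1 (EGFP cotransfected) were patched in whole-cell mode 1 day post-transfection. Cells were held at −60 mV in Ca2+-containing standard bath (pH 7.4) at ~25 °C. Capsaicin-evoked peak current amplitude was quantified. Sigmoidal curve fitting gave EC50 or IC50 values.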

[2] = biological target: Transient receptor potential cation channel subfamily V member 1 (Rattus norvegicus) (UniProt O35433); assay: Partial antagonist activity at rat TRPV1 expressed in HEK293 cells assessed as effect on capsaicin-induced inward current at 0.1 uM by whole-cell patch clamp method (reference value: -[…] +/- […] pA/pF)
[3] = biological target: Transient receptor potential cation channel subfamily V member 1 (Rattus norvegicus) (UniProt O35433); assay: Partial antagonist activity at rat TRPV1 expressed in HEK293 cells assessed as effect on capsaicin-induced inward current at 1 uM by whole-cell patch clamp method (reference value: -327.4 +/- 52.3 pA/pF); how it was run: as §1
[4] = biological target: Transient receptor potential cation channel subfamily V member 1 (Rattus norvegicus) (UniProt O35433); assay: Partial antagonist activity at rat TRPV1 expressed in HEK293 cells assessed as effect on capsaicin-induced inward current at 0.1 uM by whole-cell patch clamp method (reference value: -327.4 +/- 52.3 pA/pF); how it was run: as §1
[5] = biological target: Transient receptor potential cation channel subfamily V member 1 (Rattus norvegicus) (UniProt O35433); assay: Partial antagonist activity at rat TRPV1 expressed in HEK293 cells assessed as effect on capsaicin current density at 10 uM at -60 mV holding potential in absence of extracellular calcium by whole-cell patch-clamp method (reference value: -2407.7 +/- 850.6 pA)
How it was run: (§2)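 Whole-cell clamp at −60 mV was done on rat TRPV1-transfected HEK293 cells (1 day) using a calcium-free bath (5 mM EGTA, no CaCl2, pH 7.4) at ~25 °C. Capsaicin-evoked peak current was measured.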

[6] = biological target: Transient receptor potential cation channel subfamily V member 1 (Rattus norvegicus) (UniProt O35433); assay: Partial antagonist activity at rat TRPV1 expressed in HEK293 cells assessed as effect on proton-induced channel current at 1 uM and -60 mV holding potential co-treated with proton by whole-cell patch clamp method
How it was run: (§3)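 Proton-activated currents were recorded in rat TRPV1-expressing HEK293 cells held at −60 mV in whole-cell mode, with bath buffered to pH 6 with 10 mM MES, at ~25 °C. Peak current amplitude was the read-out.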

[7] = biological target: Transient receptor potential cation channel subfamily V member 1 (Rattus norvegicus) (UniProt O35433); assay: Partial antagonist activity at rat TRPV1 expressed in HEK293 cells assessed as effect on capsaicin-induced inward current at 0.6 uM by whole-cell patch clamp method (reference value: -[…] +/- […] pA/pF)
[8] = biological target: Transient receptor potential cation channel subfamily V member 1 (Rattus norvegicus) (UniProt O35433); assay: Partial antagonist activity at rat TRPV1 expressed in HEK293 cells assessed as inhibition of proton-induced channel current at 1 or 50 uM and -60 mV holding potential pretreated for 60 secs prior to proton-challenge by whole-cell patch clamp method (reference value: 185.1 +/- 38.6 pA/pF); how it was run: as §3
[9] = biological target: Transient receptor potential cation channel subfamily V member 1 (Rattus norvegicus) (UniProt O35433); assay: Agonist activity at rat TRPV1 channel expressed in HEK293 cells assessed as outward rectifying current at 10 uM and -60 mV holding potential by whole-cell patch-clamp method
How it was run: (§4)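 Rat TRPV1 cDNA and an EGFP reporter were cotransfected into HEK293 cells, with recording 1 day later. Whole-cell voltage clamp was run at room temperature (~25 °C) in standard bath (2 mM CaCl2, pH 7.4) with a KCl/MgATP/EGTA pipette solution. Steps from −100 to +100 mV (100 ms) gave I–V curves. Agonist was applied until desensitization, and peak current was scored. EC50 came from a sigmoidal fit.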

[10] = biological target: Transient receptor potential cation channel subfamily V member 1 (Rattus norvegicus) (UniProt O35433); assay: Partial antagonist activity at rat TRPV1 expressed in HEK293 cells assessed as effect on capsaicin-induced inward current at 10 uM by whole-cell patch clamp method (reference value: -327.4 +/- 52.3 pA/pF); how it was run: as §1
[11] = biological target: Transient receptor potential cation channel subfamily V member 1 (Rattus norvegicus) (UniProt O35433); assay: Partial antagonist activity at rat TRPV1 expressed in HEK293 cells assessed as effect on capsaicin-induced inward current at 1 uM by whole-cell patch clamp method; how it was run: as §1
[12] = biological target: Transient receptor potential cation channel subfamily V member 1 (Rattus norvegicus) (UniProt O35433); assay: Partial antagonist activity at rat TRPV1 expressed in HEK293 cells assessed as desensitization of capsaicin-induced inward current at 10 uM and -60 mV holding potential pretreated for 60 secs prior to capsaicin-challenge in absence of calcium by whole-cell patch-clamp method; how it was run: as §2
[13] = biological target: Transient receptor potential cation channel subfamily V member 1 (Rattus norvegicus) (UniProt O35433); assay: Partial antagonist activity at rat TRPV1 expressed in HEK293 cells assessed as effect on capsaicin-induced inward current at 0.6 uM by whole-cell patch clamp method (reference value: -480.7 +/- 96.9 pA/pF); how it was run: as §1
[14] = biological target: Transient receptor potential cation channel subfamily V member 1 (Rattus norvegicus) (UniProt O35433); assay: Partial antagonist activity at rat TRPV1 expressed in HEK293 cells assessed as effect on capsaicin-induced inward current at 1 uM by whole-cell patch clamp method (reference value: -480.7 +/- 96.9 pA/pF); how it was run: as §1
[15] = biological target: Transient receptor potential cation channel subfamily V member 1 (Rattus norvegicus) (UniProt O35433); assay: Partial antagonist activity at rat TRPV1 expressed in HEK293 cells assessed as effect on capsaicin-induced inward current at 10 uM by whole-cell patch clamp method (reference value: -7 +/- 2.6 pA/pF); how it was run: as §1
[16] = biological target: Transient receptor potential cation channel subfamily V member 1 (Rattus norvegicus) (UniProt O35433); assay: Partial antagonist activity at rat TRPV1 expressed in HEK293 cells assessed as effect on capsaicin-induced inward current at 0.6 uM by whole-cell patch clamp method (reference value: -327.4 +/- 52.3 pA/pF); how it was run: as §1
[17] = biological target: Transient receptor potential cation channel subfamily V member 1 (Rattus norvegicus) (UniProt O35433); assay: Agonist activity at rat TRPV1 channel expressed in HEK293 cells assessed as induction of maximum channel current at 10 uM at -60 mV holding potential by whole-cell patch-clamp method; how it was run: as §4
[18] = biological target: Transient receptor potential cation channel subfamily V member 1 (Rattus norvegicus) (UniProt O35433); assay: Partial antagonist activity at rat TRPV1 expressed in HEK293 cells assessed as inhibition of capsaicin-induced inward current at -60 mV holding potential pretreated for 180 secs prior to capsaicin addition in presence of extracellular calcium by whole-cell patch-clamp method; how it was run: as §1
[19] = biological target: Transient receptor potential cation channel subfamily V member 1 (Rattus norvegicus) (UniProt O35433); assay: Partial antagonist activity at rat TRPV1 expressed in HEK293 cells assessed as effect on capsaicin-induced inward current at 0.1 uM by whole-cell patch clamp method (reference value: -151.2 +/- 33 pA/pF); how it was run: as §1
[20] = biological target: Transient receptor potential cation channel subfamily V member 1 (Rattus norvegicus) (UniProt O35433); assay: Desensitization of rat TRPV1 expressed in HEK293 cells at 10 uM for 30 sec at -60 mV holding potential in presence of extracellular calcium by whole-cell patch clamp method; how it was run: as §4

Activity [1]: -81.6 pA/pF
Activity [2]: -492 pA/pF
Activity [3]: -195 pA/pF
Activity [4]: -236 pA/pF
Activity [5]: -2400 pA/pF
Activity [6]: -158 pA/pF
Activity [7]: -528 pA/pF
Activity [8]: -49.1 pA/pF
Activity [9]: Active
Activity [10]: -160 pA/pF
Activity [11]: -448 pA/pF
Activity [13]: -422 pA/pF
Activity [14]: -296 pA/pF
Activity [15]: -165 pA/pF
Activity [16]: -208 pA/pF
Activity [17]: -143 pA/pF
inhibition [18]: Dose-dependent effect
Activity [19]: -94.8 pA/pF
SMILES: CN1c2ccccc2C(=O)N2CCc3c([nH]c4ccccc34)C21 (stereo not given)
Activity [12]: Active
Activity [20]: Active
